# A selection: hits, their analogues and other compounds. The true share with any hit is near 2.1%.
# IEC-6 cytotox: counter-screen for KLF5 inhibitors: cytotoxicity in IEC-6 cells; 290,000 tested, 0.78% active; inhibition, % at 5 µM; IEC-6 cytotoxicity, luminescence viability;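 further: 0% = plate median of test compound wells and 100% = cytotoxic reference compound wells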
# KLF5 inhibitor: inhibitors of KLF5 expression; DLD-1 KLF5 promoter-luciferase reporter, luminescence; 290,000 tested, 0.23% active; inhibition, % at 5 µM; AID 1700;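 active means inhibition above a per-plate limit of that plate's mean compound inhibition plus 3 SD, cut at about 60% in these data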;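 further: 0% = DMSO wells and 100% = LY294002 at 200 µM; higher means less KLF5 promoter-driven luciferase light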
# Ba/F3 V617F tox: reduce viability of Ba/F3 cells dependent on JAK2V617F; AID 1446; 220,000 tested, 1.1% active; Ba/F3 EpoR-JAK2V617F viability, ATP luminescence; inhibition, % at 5.6 µM;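 active means inhibition above the campaign mean plus 3 SD over all tested compounds, cut at about 24% in these data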;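 further: cytokine-independent growth of Ba/F3 cells driven by EpoR plus mutant JAK2; 0% = DMSO-treated cells and 100% = JAK inhibitor I control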
# MT stabilizer: stabilizes microtubules in HeLa cells | 200,000 tested, 0.83% active | HeLa tubulin immunostaining HCS, 24 h; share of cells brighter than vehicle mean+2SD | % tubulin-high responders, % at 10 µM;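 active means plate Z-score above 3 for both tubulin-high and condensed-nucleus cell shares, with cell loss under 80%, at 10 µM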;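 further: anti alpha tubulin signal scored within the nucleus-defined area of each cell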
# BaF3 tox: parental Ba/F3 viability inhibition as JAK2V617F counter-screen | CellTiter-Glo ATP luminescence | 220,000 tested, 1.1% active | inhibition, % at 5.6 µM;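 active means inhibition above a per-campaign cutoff, the mean inhibition of all tested compounds plus 3 SD, cut at about 27% in these data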;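 further: 0% = DMSO wells and 100% = JAK Inhibitor I control wells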
# b-catenin transl: beta-catenin nuclear translocation modulation; HeLa beta-catenin nuclear translocation, immunofluorescence imaging; nuclear translocation activity, % at 5 µM; 190,000 tested, 0.3% active; AID 1665;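 active means nuclear translocation activity above 50% at 5 µM, with a well cell count of 50 or more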;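 further: per-cell ratio of nuclear to cytoplasmic median beta-catenin stain intensity; plate controls were DMSO negative control for no effect and GSK-3 inhibitor IX positive control for full effect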
#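 System: HeLa cells, endogenous beta-catenin; compound dosing: 5 µM primary single dose, 0.1% DMSO, 0.02–20 µM confirmation series; incubation: 24 h compound exposure at 37°C, 5% CO2; signal: beta-catenin immunofluorescence imaging with DAPI; evaluation: % activation, nuclear-to-cytoplasmic median beta-catenin signal ratio per cell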
# IEC-6 tox confirm: confirmation of cytotoxic compounds in rat IEC-6 intestinal epithelial cells; shares compounds with IEC-6 cytotox; IEC-6 rat intestinal epithelial viability, luminescence; inhibition, % at 5 µM; 1,900 tested, 63% active; AID 1907;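 further: 0% = vehicle and 100% = reference cytotoxic drug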
# Active calls of the source: *; x = no result given. Unless noted, no stated cut-off is given here; in the data, active means inhibition above about 22%; inactive means the rest.
SMILES,IEC-6 cytotox,KLF5 inhibitor,Ba/F3 V617F tox,MT stabilizer,BaF3 tox,b-catenin transl,IEC-6 tox confirm
CS(=O)(=O)Cc1ccc(C(=O)NC2CCSc3ccccc32)cc1 (centres undefined),0,7,x,x,x,x,x
O=C(Nc1ccccc1N1CCN(C(=O)c2ccc(Cl)cc2)CC1)c1ccc([N+](=O)[O-])o1,33*,-31,x,x,x,x,12
CC(C)C(=O)N1CCN(c2ccc(NC(=O)c3ccc([N+](=O)[O-])o3)cc2)CC1,24*,9,67*,11,33*,7,14
Cc1ccc(C(C(=O)NC2CCCC2)N(C(=O)Cc2cccs2)c2ccc(C)c(C)c2)o1 (centres undefined),5,-10,-1,4,2,-3,x
CCOc1ccccc1NC(=O)c1nc[nH]c1C(=O)Nc1ccccc1OCC,-1,-14,2,9,7,x,x
COc1cc2[nH]c(C(=O)Nc3ccc(F)cc3)cc2c(OC)c1OC,57*,40,x,x,x,x,27*
Cc1ccc(S(=O)(=O)NCCC(=O)Nc2nnc(C3CC3)s2)cc1C,0,-16,3,5,7,-7,x
Cn1cnc(Sc2ncnc3nc[nH]c23)c1[N+](=O)[O-],39*,-17,59*,x,36*,0,36*
O=C(NC1CCCCC1)c1ccc([N+](=O)[O-])o1,68*,-10,x,x,x,x,7
CC(C)Cn1c2c(c(O)c(C(=O)Nc3nc4ccccc4s3)c1=O)CCCC2,2,2,0,x,2,0,x
Cc1ccc(/C=C/c2ccc(N(C)C)cc2)[n+](C)c1,32*,-7,x,x,x,x,26*
Cc1cccc(/C=N/NC(=O)c2c(-c3ccccc3)noc2C)c1O,27*,44,x,x,x,x,48*
CC[C@H](C)[C@H](NC(=O)OCc1ccccc1)C(=O)Nc1ccc(NC(C)=O)cc1,-4,10,1,5,7,-5,x
CCC1CCCCN1S(=O)(=O)c1ccc(NC(=O)c2nc(S(C)(=O)=O)ncc2Cl)cc1 (centres undefined),94*,8,x,x,x,x,22
Cc1ccc(C(=O)NCC#N)cc1,-10,-21,-1,2,8,-1,x
CCc1cc2c(=O)[nH]c(-c3ccccn3)nc2s1,27*,-105,-3,4,2,x,49*
NC(=O)Nc1ccc(Nc2ccccc2)cc1,-1,-14,2,x,0,2,x
CCCCCCCCCn1c2c(c(=N)c3c1CCC3)CCC2,44*,52,98*,4,91*,-5,50*
CS(=O)(=O)Nc1cccc(-c2cnc3ccccc3n2)c1,-3,-125,x,x,x,x,x
C=CCc1cccc([C@@H]2[C@@H](C)CC[C@H]3C(=O)N4[C@@H](c5cc(OC)c(OC)c(OC)c5)c5[nH]c6ccccc6c5C[C@H]4C(=O)N23)c1,34*,35,-4,5,-1,x,9
CCCc1cc(=O)oc2cc(C)cc(OC(C)C(=O)NCc3ccccn3)c12 (centres undefined),-3,-17,x,x,x,x,x
Cc1cccc(C(=O)NNC(=O)C23CC4CC(CC(C4)C2)C3)c1O,37*,-21,x,x,x,x,5
O=C(c1c[nH]c2ccccc12)C(Cl)c1ccccc1 (centres undefined),33*,18,x,x,x,x,13
O=C(Cc1cn2ccsc2n1)OCc1ccccc1,35*,-14,-2,1,-1,-6,19
Cc1cc(N)n2ncc(-c3ccc(F)cc3)c2n1,10,-115,-5,1,1,-1,x
SMILES,IEC-6 cytotox,KLF5 inhibitor,Ba/F3 V617F tox,MT stabilizer,BaF3 tox,b-catenin transl,IEC-6 tox confirm
CCOC(=O)c1ccc(NC(=O)NCc2ccccc2OC)cc1,5,-11,6,7,3,0,x
CN(C(=O)c1ccncc1)C1CCCCC1,-2,-67,x,x,x,x,x
COc1cc([N+](=O)[O-])cc(/C=N/N(CCC#N)C(C)=O)c1O,-4,-9,0,4,4,0,x
CSc1nnc(NC(=O)c2nc(S(=O)(=O)Cc3ccccc3)ncc2Cl)s1,34*,20,x,x,x,x,9
Nc1nonc1C(=O)N/N=C/c1cc2c(cc1Br)OCO2,3,-14,x,x,x,x,x
COC(=O)CC1C(=O)NCCN1C(=O)c1c(F)cccc1F (centres undefined),-5,2,x,x,x,x,x
O=C(c1cc(-c2cccs2)nc2ccccc12)N1CCN(S(=O)(=O)c2ccccc2)CC1,-1,-13,-1,3,4,-7,x
COc1ccc(OC)c(-c2cc(-c3cccnc3)nc(N)c2C#N)c1,35*,30,84*,x,45*,1,52*
C[C@H](NC(=O)[C@H]1N2C(=O)c3ccccc3C2SC1(C)C)C(=O)N1CCCCC1 (some centres undefined),-3,0,x,x,x,x,x
CCc1cc2c(Nc3ccc(O)cc3)nc(C)nc2s1,0,-4,x,x,x,x,x
Cn1c(=O)c2cc3ccccc3nc2n(C)c1=O,-7,-34,0,x,2,1,x
NCC(=O)Nc1ccc(Cl)cc1C(=O)c1ccc[nH]1,31*,-27,58*,x,37*,1,9
COc1ccc(NC(=O)COC(=O)C2CC(=O)N(c3ccc(C)cc3)C2)cc1 (centres undefined),-2,10,x,x,x,x,x
CCOc1ccc(-n2c(-c3ccc(OC)cc3)c[n+]3c2CCCCC3)cc1,22*,-16,97*,3,74*,2,27*
COc1ccc(CN(Cc2cc3cc(C)ccc3[nH]c2=O)C(=O)N(C)C)cc1,6,14,-2,3,3,-2,x
COc1ccc(-c2c[n+]3c(n2-c2c(C)n(C)n(-c4ccccc4)c2=O)CCCCC3)cc1,5,-18,-1,3,3,0,x
CC(=O)NC1=NN(C(C)=O)C(C)(c2ccccc2)S1 (centres undefined),64*,44,67*,40,61*,5,45*
O=C(Nc1ccc([N+](=O)[O-])cc1)Nc1ccon1,82*,58,x,x,x,x,57*
CCN1CCS/C1=C\C=C\C1=[N+](CC)CCS1,37*,5,101*,3,90*,-2,31*
COc1ccccc1C(=O)NNC(=S)NC(=O)c1cccs1,48*,60,x,x,x,x,28*
CCOc1ccccc1NC(=S)NCCc1ccccc1,0,-8,0,2,7,3,x
C/C(=N\NC(=O)c1ccc2c(c1)OCCO2)c1ccccc1,31*,-37,0,x,0,-1,9
O=C1C=C(Nc2ccc(Cl)cc2Cl)CC(c2ccco2)C1 (centres undefined),54*,30,21,11,47*,2,48*
COc1cc2c(cc1OC)C(C)N(C(=O)Nc1ccccc1)CC2 (centres undefined),63*,60,x,x,x,x,50*
CCCCCCn1c2c(c(=N)c3c1CCC3)CCC2,24*,55,98*,4,78*,0,26*

# Compound activity deposited in PubChem by several laboratories.
